# In ChEMBL document CHEMBL1128436, “Synthesis and biological evaluation of a new series of sterols as potential hypocholesterolemic agents” (1995):
# Activity calls are given as the source filed them. The rule behind the calls is not given here.
# Key:
# [1] = molecular target: Low-density lipoprotein receptor (Homo sapiens) (UniProt P01130); experiment: (§1) Capability of derepressing the transcription of Low density lipoprotein receptor promoter in the presence of 25-hydroxycholesterol in CHO cells measured as maximum activity at 20 ug/mL; format: cell-based
# Low-density lipoprotein receptor (Homo sapiens), sequence (P01130 whole entry, the tested form may be a part): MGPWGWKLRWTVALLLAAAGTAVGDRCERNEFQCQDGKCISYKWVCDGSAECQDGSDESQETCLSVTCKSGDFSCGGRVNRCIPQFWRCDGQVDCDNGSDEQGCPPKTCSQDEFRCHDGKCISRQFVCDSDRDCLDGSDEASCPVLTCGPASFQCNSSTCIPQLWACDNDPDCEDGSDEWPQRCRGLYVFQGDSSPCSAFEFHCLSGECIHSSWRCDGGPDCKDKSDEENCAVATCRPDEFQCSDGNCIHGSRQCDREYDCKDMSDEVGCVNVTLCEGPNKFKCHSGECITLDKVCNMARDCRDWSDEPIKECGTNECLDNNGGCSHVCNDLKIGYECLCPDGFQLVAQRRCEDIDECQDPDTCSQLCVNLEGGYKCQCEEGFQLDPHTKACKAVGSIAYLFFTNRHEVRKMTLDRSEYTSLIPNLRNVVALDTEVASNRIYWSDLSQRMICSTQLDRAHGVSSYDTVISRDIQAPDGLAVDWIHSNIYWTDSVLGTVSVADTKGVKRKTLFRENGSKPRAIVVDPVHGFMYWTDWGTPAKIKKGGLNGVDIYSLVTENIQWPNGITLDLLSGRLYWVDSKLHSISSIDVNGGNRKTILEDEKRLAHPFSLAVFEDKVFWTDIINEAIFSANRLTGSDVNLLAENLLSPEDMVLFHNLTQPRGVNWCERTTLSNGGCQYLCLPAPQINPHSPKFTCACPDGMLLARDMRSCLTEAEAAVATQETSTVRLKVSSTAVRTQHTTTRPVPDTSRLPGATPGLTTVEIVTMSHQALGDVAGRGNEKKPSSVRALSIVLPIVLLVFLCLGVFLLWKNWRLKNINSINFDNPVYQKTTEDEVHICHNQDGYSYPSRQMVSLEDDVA
# Method in brief: (§2)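 Stably transfected CHO clone S27/B30 (LDL receptor promoter fused to firefly luciferase), grown to confluence (2-3 days, 37 °C, 5% CO2). Then 24 h in serum-free assay medium (DMEM/Ham's F-12 3:1, 0.5% bovine albumin) with 25-hydroxycholesterol 0.5 μg/mL plus compound at 0.30-20 μg/mL from ethanol stock, triplicate wells. Lysate luciferase peak light per μg protein (Coomassie). EC30 = concentration giving 30% rise over control. MA = % specific induction at 20 μg/mL.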
# CHO [2] = experiment: In vitro [1-14C]-acetate]-cholesterol biosynthesis inhibition assay (14CACBI) in CHO cells; neg = Negative :no effect on biosynthesis of cholesterol; format: functional, cell-based; conditions: Cricetulus griseus
# Method in brief: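 Confluent CHO cells in replicate 100 mm dishes were held 20 h in assay medium without 25-hydroxycholesterol, with ethanol vehicle (0.5% v/v) or compound at 20 μg/mL. [1-14C]acetate was then added (final 1 μCi/mL) for 4 h more. Cells were scraped and sonicated, lipids separated, and the cholesterol band scraped and counted by scintillation.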
# [3] = molecular target: Low-density lipoprotein receptor (Homo sapiens) (UniProt P01130); experiment: Capability of derepressing the transcription of human Low density lipoprotein receptor promoter in the presence of 25-hydroxycholesterol in CHO cells by luciferase assay; format: cell-based; method in brief: as §2
# CHO [4] = experiment: Capability of derepressing the transcription of SV40 promoter in CHO cells by luciferase assay; NA= Not active within the test range 0-20 ug/mL; format: functional, cell-based; conditions: Cricetulus griseus
# Method in brief: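 Counter-screen in CHO clone SV40/LN9, with luciferase driven by the SV40 promoter. Confluent monolayers were given compound at 0.30-20 μg/mL for 24 h in serum-free albumin assay medium, triplicate wells. Lysates were read for luciferase peak luminescence, normalized to lysate protein.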
# Mesocricetus auratus [5] = species on record: Mesocricetus auratus; experiment: Serum cholesterol level change relative to the control value (313(24)) in hamsters at a dose of 0.2% of diet for 1 week
# Cricetinae gen. sp. [6] = experiment: Total serum cholesterol level with relative to the control value (313(24)) in hamsters at a dose of 0.2% of diet for 1 week; format: functional, Cricetulus griseus
# Cricetinae gen. sp. [7] = experiment: Serum cholesterol level change relative to the control value (274(23)) in hamsters at a dose of 0.2% of diet for 1 week; format: functional, Cricetulus griseus
# Cricetinae gen. sp. [8] = experiment: Total serum cholesterol level relative to the control value (274(23)) in hamsters at a dose of 0.2% of diet for 1 week; format: functional, Cricetulus griseus
# Cricetinae gen. sp. [9] = experiment: Total serum cholesterol level with relative to the control value (274(23)) in hamsters at a dose of 0.2% of diet for 1 week; format: functional, Cricetulus griseus
# Mesocricetus auratus [10] = species on record: Mesocricetus auratus; experiment: Serum cholesterol level change relative to the control value (425(58)) in hamsters at a dose of 0.2% of diet for 1 week
# Cricetinae gen. sp. [11] = experiment: Total serum cholesterol level with relative to the control value (425(58)) in hamsters at a dose of 0.2% of diet for 1 week; format: functional, Cricetulus griseus
# [12] = molecular target: Low-density lipoprotein receptor (Homo sapiens) (UniProt P01130); experiment: Capability of derepressing the transcription of human Low density lipoprotein receptor promoter in the presence of 25-hydroxycholesterol in CHO cells by luciferase assay; NA= Not active within the test range 0-20 ug/mL; format: cell-based; method in brief: as §2
# Cricetinae gen. sp. [13] = experiment: Total serum cholesterol level with relative to the control value (306(27) in hamsters at a dose of 0.2% of diet for 1 week; format: functional, Cricetulus griseus
# Mesocricetus auratus [14] = species on record: Mesocricetus auratus; experiment: Serum cholesterol level change relative to the control value (306(27)) in hamsters at a dose of 0.2% of diet for 1 week
# [15] = molecular target: Low-density lipoprotein receptor (Homo sapiens) (UniProt P01130); experiment: as §1; format: functional, cell-based; method in brief: as §2
# Mesocricetus auratus [16] = species on record: Mesocricetus auratus; experiment: Serum cholesterol level change relative to the control value [306(27)] in hamsters at a dose of 0.2% of diet for 1 week
# Cricetinae gen. sp. [17] = experiment: Total serum cholesterol level with relative to the control value [306(27)] in hamsters at a dose of 0.2% of diet for 1 week; format: functional, Cricetulus griseus
SMILES,MA [1],Activity (CHO [2]),EC30 [3],Activity (CHO [4]),other results
CC(C)CCC[C@@H](C)[C@H]1CC[C@H]2[C@@H]3CCC4[C@H](Cc5ccccc5)[C@H](O)CC[C@]4(C)[C@H]3CC[C@]12C (some centres not stated),44%,Negative,32 µM,inactive,Relative change (Mesocricetus auratus [5]): -35%; Total cholesterol (Cricetinae gen. sp. [6]): 202 mg/dL
CC(C)CCC[C@@H](C)[C@H]1CC[C@H]2[C@@H]3CC[C@H]4[C@H](Cc5ccc(F)cc5)[C@@H](O)CC[C@]4(C)[C@H]3CC[C@]12C,–,–,–,–,Relative change (Cricetinae gen. sp. [7]): 5%; Total cholesterol (Cricetinae gen. sp. [8]): 287 mg/dL
CC(C)CCC[C@@H](C)[C@H]1CC[C@H]2[C@@H]3CCC4[C@H](Cc5ccc(Br)cc5)[C@H](O)CC[C@]4(C)[C@H]3CC[C@]12C (some centres not stated),57%,–,6 µM,inactive,Relative change (Cricetinae gen. sp. [7]): -42%; Total cholesterol (Cricetinae gen. sp. [9]): 160 mg/dL
CC(C)CCC[C@@H](C)[C@H]1CC[C@H]2[C@@H]3CCC4[C@H](C/C=C\Cl)[C@H](O)CC[C@]4(C)[C@H]3CC[C@]12C (some centres not stated),–,–,–,–,Relative change (Mesocricetus auratus [10]): -26%; Total cholesterol (Cricetinae gen. sp. [11]): 316 mg/dL; EC30 [12]: inactive
C=CC[C@@H]1C[C@@]2(C)C(CC[C@H]3[C@@H]4CC[C@H]([C@H](C)CCCC(C)C)[C@@]4(C)CC[C@@H]32)C[C@@H]1O (some centres not stated),60%,Negative,41 µM,inactive,Relative change (Mesocricetus auratus [5]): -33%; Total cholesterol (Cricetinae gen. sp. [6]): 209 mg/dL
C=CC[C@H]1C2=CCC3C(CC[C@@]4(C)C3CC[C@@H]4[C@H](C)CCCC(C)C)[C@@]2(C)CC[C@H]1O (some centres not stated),96%,Negative,3.5 µM,inactive,Total cholesterol (Cricetinae gen. sp. [13]): 163 mg/dL; Relative change (Mesocricetus auratus [14]): -47%
Cc1ccc(C[C@H]2C3CC[C@H]4[C@@H]5CC[C@H]([C@H](C)CCCC(C)C)[C@@]5(C)CC[C@@H]4[C@@]3(C)CC[C@H]2O)cc1 (some centres not stated),–,–,35 µM,inactive,MA [15]: 45%; Relative change (Mesocricetus auratus [10]): -33%; Total cholesterol (Cricetinae gen. sp. [11]): 283 mg/dL
CC(C)CCC[C@@H](C)[C@H]1CC[C@H]2[C@@H]3CCC4[C@H](Cc5ccc(O)cc5)[C@H](O)CC[C@]4(C)[C@H]3CC[C@]12C (some centres not stated),–,–,–,–,Relative change (Mesocricetus auratus [16]): -15%; Total cholesterol (Cricetinae gen. sp. [17]): 261 mg/dL; EC30 [12]: inactive
CCC[C@H]1C2CC[C@H]3[C@@H]4CC[C@H]([C@H](C)CCCC(C)C)[C@@]4(C)CC[C@@H]3[C@@]2(C)CC[C@H]1O (some centres not stated),48%,Negative,38 µM,inactive,Total cholesterol (Cricetinae gen. sp. [13]): 222 mg/dL; Relative change (Mesocricetus auratus [14]): -27%
